In brackets after ≈: the same amount, converted by molar mass. Blank lines part the entries; values can stand above or below the molecule they belong to. Activity calls are given as the source filed them. The rule behind the calls is not given here.
What was measured:
Type in all cases: functional
[1] = system: Pseudomonas aeruginosa; assay: Agonist activity at Pseudomonas aeruginosa QSIS2 LasR-mediated quorum sensing co-expressing SacB1 assessed as luminescence at 0.25 mM after 24 hrs by reporter gene assay
[2] = system: Pseudomonas aeruginosa; assay: Agonist activity at Pseudomonas aeruginosa QSIS2 LasR-mediated quorum sensing co-expressing SacB1 assessed as luminescence at 0.5 mM after 24 hrs by reporter gene assay
[3] = system: Pseudomonas aeruginosa; assay: Antibacterial activity against Pseudomonas aeruginosa PAO1 after 20 hrs by broth microdilution assay; details: PAO1, 20 h
How it was run: (§1)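 EUCAST broth microdilution in triplicate, inoculum about 5 × 10^5 CFU/ml. Incubated 20 h at 37 °C, then OD590 read. Compounds from 100 mM DMSO stocks, diluted in water.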

[4] = system: Pseudomonas aeruginosa; assay: Antagonist activity at Pseudomonas aeruginosa QSIS2 LasR-mediated quorum sensing co-expressing SacB1 assessed as inhibition of 3-oxo-C12-HSL-induced luminescence at 0.1 mM after 24 hrs by reporter gene assay
[5] = biological target: T1, Transcriptional activator protein LuxR (Aliivibrio fischeri) (UniProt P12746); assay: Agonist activity at Vibrio fischeri LuxR-mediated quorum sensing expressed in Escherichia coli JB523 assessed as GFP expression at 1 mM after 24 hrs by reporter gene assay
T1 sequence (whole entry): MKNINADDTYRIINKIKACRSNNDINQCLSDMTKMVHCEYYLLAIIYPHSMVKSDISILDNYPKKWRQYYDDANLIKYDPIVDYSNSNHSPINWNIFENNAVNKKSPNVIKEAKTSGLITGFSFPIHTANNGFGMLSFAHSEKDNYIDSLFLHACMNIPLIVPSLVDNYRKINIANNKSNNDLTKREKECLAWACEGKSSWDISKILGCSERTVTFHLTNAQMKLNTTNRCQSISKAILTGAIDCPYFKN
How it was run: (§2)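 E. coli JB523 (pJBA130, luxR-PluxI–GFP) overnight culture diluted to OD590 0.1 in LB with 0.4% NaCl, tetracycline 100 µg/ml final. Compounds 100–1000 µM added without signal; C6-HSL (5 µM) as positive control, water as negative. 24 h at 30 °C; GFP fluorescence ex 485/em 510 nm. Twelve wells per compound, ≥3 repeats.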

[6] = biological target: T1, Transcriptional activator protein LuxR (Aliivibrio fischeri); assay: Agonist activity at Vibrio fischeri LuxR-mediated quorum sensing expressed in Escherichia coli JB523 assessed as GFP expression at 0.25 mM after 24 hrs by reporter gene assay; how it was run: as §2
[7] = system: Pseudomonas aeruginosa; assay: Antagonist activity at Pseudomonas aeruginosa QSIS2 LasR-mediated quorum sensing co-expressing SacB1 assessed as inhibition of 3-oxo-C12-HSL-induced luminescence at 1 mM […] by reporter gene assay
[8] = system: Burkholderia cenocepacia; assay: Antibacterial activity against Burkholderia cenocepacia LMG16656 after 20 hrs by broth microdilution assay; details: LMG16656, 20 h; how it was run: as §1
[9] = biological target: T1, Transcriptional activator protein LuxR (Aliivibrio fischeri); assay: Antagonist activity at Vibrio fischeri LuxR-mediated quorum sensing expressed in Escherichia coli JB523 assessed as inhibition of C6-HSL-induced GFP expression at 0.1 mM after 24 hrs by reporter gene assay
How it was run: (§3)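 JB523 GFP biosensor in LB/0.4% NaCl at OD590 0.1 with tetracycline 100 µg/ml final; compounds co-added with C6-HSL (5 µM). Plates kept 24 h at 30 °C, then GFP read at 485/510 nm. Each compound tested in twelve wells, assay repeated at least three times.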

[10] = system: Pseudomonas aeruginosa; assay: Agonist activity at Pseudomonas aeruginosa QSIS2 LasR-mediated quorum sensing co-expressing SacB1 assessed as luminescence at 0.1 mM after 24 hrs by reporter gene assay
[11] = system: Pseudomonas aeruginosa; assay: Antagonist activity at Pseudomonas aeruginosa QSIS2 LasR-mediated quorum sensing co-expressing SacB1 assessed as inhibition of 3-oxo-C12-HSL-induced luminescence at 0.25 mM […] by reporter gene assay
[12] = system: Escherichia coli; assay: Antibacterial activity against Escherichia coli JB523 after 20 hrs by broth microdilution assay; details: JB523, 20 h; how it was run: as §1
[13] = biological target: T1, Transcriptional activator protein LuxR (Aliivibrio fischeri); assay: Antagonist activity at Vibrio fischeri LuxR-mediated quorum sensing expressed in Escherichia coli JB523 assessed as inhibition of C6-HSL-induced GFP expression after 24 hrs by reporter gene assay; how it was run: as §3
[14] = biological target: T1, Transcriptional activator protein LuxR (Aliivibrio fischeri); assay: Antagonist activity at Vibrio fischeri LuxR expressed in Escherichia coli JB523 assessed as inhibition of C6-HSL-induced GFP expression at 0.5 mM after 24 hrs by reporter gene assay; how it was run: as §3
[15] = biological target: T1, Transcriptional activator protein LuxR (Aliivibrio fischeri); assay: Agonist activity at Vibrio fischeri LuxR-mediated quorum sensing expressed in Escherichia coli JB523 assessed as GFP expression at 0.1 mM after 24 hrs by reporter gene assay; how it was run: as §2
[16] = system: Pseudomonas aeruginosa; assay: Antagonist activity at Pseudomonas aeruginosa QSIS2 LasR-mediated quorum sensing co-expressing SacB1 assessed as inhibition of 3-oxo-C12-HSL-induced luminescence at 0.5 mM after 24 hrs by reporter gene assay
[17] = biological target: T1, Transcriptional activator protein LuxR (Aliivibrio fischeri); assay: Antagonist activity at Vibrio fischeri LuxR-mediated quorum sensing expressed in Escherichia coli JB523 assessed as inhibition of C6-HSL-induced GFP expression at 1 mM after 24 hrs by reporter gene assay; how it was run: as §3
[18] = biological target: T1, Transcriptional activator protein LuxR (Aliivibrio fischeri); assay: Agonist activity at Vibrio fischeri LuxR-mediated quorum sensing expressed in Escherichia coli JB523 assessed as GFP expression at 0.5 mM after 24 hrs by reporter gene assay; how it was run: as §2
[19] = system: Pseudomonas aeruginosa; assay: Agonist activity at Pseudomonas aeruginosa QSIS2 LasR-mediated quorum sensing coexpressing SacB1 assessed as […] by reporter gene assay
[20] = system: Pseudomonas aeruginosa; assay: Antibacterial activity against Pseudomonas aeruginosa QSIS2 after 20 hrs by broth microdilution assay; details: QSIS2, 20 h; how it was run: as §1
[21] = system: Pseudomonas aeruginosa; assay: Agonist activity at Pseudomonas aeruginosa QSIS2 LasR-mediated quorum sensing co-expressing SacB1 assessed as luminescence after 24 hrs by reporter gene assay

MIC [3]: 5 mM (≈ 1120 µg/mL) | Activity [5]: 25.9% | Activity [6]: 5.7% | MIC [8]: 5 mM (≈ 1120 µg/mL) | inhibition [9]: 9% | MIC [12]: 5 mM (≈ 1120 µg/mL) | inhibition [13]: Dose-dependent effect | inhibition [14]: 27.5% | Activity [15]: inactive | inhibition [17]: 35.1% | Activity [18]: 16.3% | MIC [20]: 5 mM (≈ 1120 µg/mL)
SMILES: CCCCCc1cn(C2CCOC2=O)nn1 (stereo not drawn)
Activity [1]: inactive | Activity [2]: inactive | inhibition [4]: inactive | inhibition [7]: inactive | Activity [10]: inactive | inhibition [11]: inactive | inhibition [16]: inactive | Activity [19]: inactive

MIC [3]: 5 mM (≈ 1190 µg/mL) | Activity [5]: 32.7% | Activity [6]: 10% | MIC [8]: 5 mM (≈ 1190 µg/mL) | inhibition [9]: 11.6% | MIC [12]: 5 mM (≈ 1190 µg/mL) | inhibition [13]: Dose-dependent effect | inhibition [14]: 23.2% | Activity [15]: inactive | inhibition [17]: 34.3% | Activity [18]: 17.5% | MIC [20]: 5 mM (≈ 1190 µg/mL)
SMILES: CCCCCCc1cn(C2CCOC2=O)nn1 (stereo not drawn)
Activity [1]: inactive | Activity [2]: inactive | inhibition [4]: inactive | inhibition [7]: inactive | Activity [10]: inactive | inhibition [11]: inactive | inhibition [16]: inactive | Activity [19]: inactive

MIC [3]: 5 mM (≈ 1260 µg/mL) | Activity [5]: 17.6% | Activity [6]: 8% | MIC [8]: 5 mM (≈ 1260 µg/mL) | inhibition [9]: 13.7% | MIC [12]: 5 mM (≈ 1260 µg/mL) | inhibition [13]: Dose-dependent effect | inhibition [14]: 34.6% | Activity [15]: inactive | inhibition [17]: 39% | Activity [18]: 12.2% | MIC [20]: 5 mM (≈ 1260 µg/mL)
SMILES: CCCCCCCc1cn(C2CCOC2=O)nn1 (stereo not drawn)
Activity [1]: inactive | Activity [2]: inactive | inhibition [4]: inactive | inhibition [7]: inactive | Activity [10]: inactive | inhibition [11]: inactive | inhibition [16]: inactive | Activity [19]: inactive

MIC [3]: 5 mM (≈ 1050 µg/mL) | Activity [5]: 17.3% | Activity [6]: inactive | MIC [8]: 5 mM (≈ 1050 µg/mL) | inhibition [9]: 12.7% | MIC [12]: 5 mM (≈ 1050 µg/mL) | inhibition [13]: Dose-dependent effect | inhibition [14]: 22.5% | Activity [15]: inactive | inhibition [17]: 27.9% | Activity [18]: 11.6% | MIC [20]: 5 mM (≈ 1050 µg/mL)
SMILES: CCCCc1cn(C2CCOC2=O)nn1 (stereo not drawn)
Activity [1]: inactive | Activity [2]: inactive | inhibition [4]: inactive | inhibition [7]: inactive | Activity [10]: inactive | inhibition [11]: inactive | inhibition [16]: inactive | Activity [19]: inactive

The next lines start with the molecule.

SMILES: CCCCCCCCCCc1cn(C2CCOC2=O)nn1 (stereo not drawn)
Activity [1]: 31.4% | Activity [2]: 38% | MIC [3]: 2.5 mM (≈ 734 µg/mL) | inhibition [4]: 7% | Activity [5]: inactive | Activity [6]: inactive | inhibition [7]: 21.9% | MIC [8]: 2.5 mM (≈ 734 µg/mL) | inhibition [9]: 12.4% | Activity [10]: 32.1% | inhibition [11]: 8.1% | MIC [12]: 2.5 mM (≈ 734 µg/mL) | inhibition [13]: Dose-dependent effect | inhibition [14]: 28% | Activity [15]: inactive | inhibition [16]: 15% | inhibition [17]: 31.9% | Activity [21]: Dose-dependent effect | Activity [18]: inactive | Activity [19]: 57.2% | MIC [20]: 2.5 mM (≈ 734 µg/mL)

SMILES: O=C1OCCC1n1cc(Cc2ccccc2)nn1 (stereo not drawn)
Activity [1]: 31.1% | Activity [2]: 39.7% | MIC [3]: 5 mM (≈ 1220 µg/mL) | inhibition [4]: inactive | Activity [5]: inactive | Activity [6]: inactive | inhibition [7]: 49.9% | MIC [8]: 5 mM (≈ 1220 µg/mL) | inhibition [9]: 6.3% | Activity [10]: 19.1% | inhibition [11]: inactive | MIC [12]: 5 mM (≈ 1220 µg/mL) | inhibition [13]: Dose-dependent effect | inhibition [14]: 29.6% | Activity [15]: inactive | inhibition [16]: inactive | inhibition [17]: 34.4% | Activity [21]: Dose-dependent effect | Activity [18]: inactive | Activity [19]: 67.5% | MIC [20]: 5 mM (≈ 1220 µg/mL)

SMILES: O=C1OCCC1n1cc(-c2ccccc2)nn1 (stereo not drawn)
Activity [1]: inactive | Activity [2]: 14.4% | MIC [3]: 5 mM (≈ 1150 µg/mL) | inhibition [4]: inactive | Activity [5]: 12.8% | Activity [6]: inactive | inhibition [7]: inactive | MIC [8]: 5 mM (≈ 1150 µg/mL) | inhibition [9]: inactive | Activity [10]: inactive | inhibition [11]: inactive | MIC [12]: 10 mM (≈ 2290 µg/mL) | inhibition [13]: Dose-dependent effect | inhibition [14]: 24.5% | Activity [15]: inactive | inhibition [16]: inactive | inhibition [17]: 26.9% | Activity [21]: Dose-dependent effect | Activity [18]: inactive | Activity [19]: 22.2% | MIC [20]: 5 mM (≈ 1150 µg/mL)

— ChEMBL document CHEMBL2062523, “Synthesis and evaluation of the quorum sensing inhibitory effect of substituted triazolyldihydrofuranones” (Bioorg Med Chem, 2012)
